Published values collected from several papers.
Protocols differ between the studies behind these lines. In brackets after ≈: the same amount, converted by molar mass.

With O=C1C=C(OCc2cn(-c3ccc(F)cc3)nn2)C(=O)c2ccccc21 the IC50 was 165 µg/mL (≈ 472 µM) (Escherichia coli; microbial growth, broth dilution; ATCC25922).
With O=C1NC(=S)S/C1=C\c1c2ccccc2c(-c2ccc(N(c3ccccc3)c3ccccc3)cc2)c2ccccc12 the MBC was over 1000 µg/mL (Micrococcus luteus; microbial killing, broth dilution; ATCC10240).
With CC(C)c1nn(-c2nc3ccc(Br)cc3s2)c2c1C(=O)c1ccccc1-2 the inhibition zone was 11 mm (Staphylococcus aureus; microbial growth, well diffusion; NCIM5021; 500 µg/mL).
The MIC of CNC(=O)c1cc(COc2nnc(Nc3ccc(Cl)cc3)c3ccoc23)ccn1 is reported as over 30 µM (Staphylococcus aureus; microbial growth; NCTC8325).
The IC50 of O=[N+]([O-])c1ccc(S(=O)(=O)Oc2cccc3cccnc23)cc1 is reported as 215 µg/mL (≈ 650 µM) (Escherichia coli; microbial growth, broth dilution; ATCC25922).
With CC[C@@H]1C(=O)N(C)c2cnc(Nc3ccc(C(=O)N[C@H]4CC[C@H](N5CCN(CC6CC6)CC5)CC4)cc3OC)nc2N1C(C)C the MIC was over 30 µM (Staphylococcus aureus; microbial growth; NCTC8325).
For O=C1NC(=S)S/C1=C\c1ccc(-c2ccc(N(c3ccccc3)c3ccccc3)cc2)c2ccccc12, the MBC was over 1000 µg/mL (Micrococcus luteus; microbial killing, broth dilution; ATCC10240).
The inhibition zone of COc1ccc2nc(-n3nc(CC(C)C)c4c3-c3ccccc3C4=O)sc2c1 is reported as 12 mm (Staphylococcus aureus; microbial growth, well diffusion; NCIM5021; 250 µg/mL).
The IC50 of O=C1C=C(OCc2cn(-c3ccc(Cl)cc3)nn2)C(=O)c2ccccc21 is reported as 306 µg/mL (≈ 836 µM) (Escherichia coli; microbial growth, broth dilution; ATCC25922).
With Cc1nn(-c2nc3ccc(Cl)cc3s2)c2c1C(=O)c1ccccc1-2 the inhibition zone was 10 mm (Staphylococcus aureus; microbial growth, well diffusion; NCIM5021; 125 µg/mL).
The MIC of CN(C)C1CCN(C(=O)c2ccc(NC(=O)Nc3ccc(-c4nc(N5CCOCC5)nc(N5CCOCC5)n4)cc3)cc2)CC1 is reported as over 30 µM (Staphylococcus aureus; microbial growth; NCTC8325).
The MBC of O=C(O)CN1C(=O)/C(=C/c2ccc(-c3ccc(N(c4ccccc4)c4ccccc4)cc3)cc2)NC1=S is reported as 3.9 µg/mL (≈ 7.71 µM) (Staphylococcus aureus; microbial killing, broth dilution; ATCC43300).
For [H]/N=C(/N)N[C@H]1[C@H](O)[C@@H](O)[C@H](O[C@@H]2O[C@@H](C)[C@](O)(C=O)[C@H]2O[C@@H]2O[C@@H](CO)[C@H](O)[C@@H](O)[C@@H]2NC)[C@@H](N/C(N)=N\[H])[C@@H]1O, the inhibition zone was 30 mm (Staphylococcus aureus; microbial growth, well diffusion; NCIM5021; 1000 µg/mL).
O=C1NC(=S)N/C1=C\c1ccc(-c2ccc(N(c3ccccc3)c3ccccc3)cc2)cc1 gave an MBC of over 1000 µg/mL (Staphylococcus aureus; microbial killing, broth dilution; ATCC43300).
The inhibition zone of Cc1nn(-c2nc3ccc(Br)cc3s2)c2c1C(=O)c1ccccc1-2 is reported as 12 mm (Staphylococcus aureus; microbial growth, well diffusion; NCIM5021; 500 µg/mL).
For Cc1ccc(C(C)C)cc1OCc1cn(-c2ccc(C(=O)O)cc2)nn1, the IC50 was 15.3 µg/mL (≈ 43.5 µM) (Escherichia coli; microbial growth, broth dilution; ATCC25922).
O=C(Nc1ccc2c(c1)CCC2)Nc1ccc(Cl)c(C(F)(F)F)c1 gave an MIC of over 100 µM (Staphylococcus aureus; microbial growth; NCTC8325; 24 h).
With CCCCS(=O)(=O)Oc1cc(C(C)C)ccc1C the IC50 was 156 µg/mL (≈ 578 µM) (Escherichia coli; microbial growth, broth dilution; ATCC25922).
For Cc1ccc2nc(-n3nc(CC(C)C)c4c3-c3ccccc3C4=O)sc2c1, the inhibition zone was 11 mm (Staphylococcus aureus; microbial growth, well diffusion; NCIM5021; 250 µg/mL).
With COc1cc2c(N3CCN(C(=O)Nc4ccc(OC(C)C)cc4)CC3)ncnc2cc1OCCCN1CCCCC1 the MIC was over 30 µM (Staphylococcus aureus; microbial growth; NCTC8325).
The IC50 of O=C(O)c1ccc(-n2cc(COC3=CC(=O)c4ccccc4C3=O)nn2)cc1 is reported as 22.6 µg/mL (≈ 60.1 µM) (Escherichia coli; microbial growth, broth dilution; ATCC25922).
With Cc1cnc(-c2cnc(NCCNc3ccc(C#N)cn3)nc2-c2ccc(Cl)cc2Cl)[nH]1 the MIC was over 30 µM (Staphylococcus aureus; microbial growth; NCTC8325).
Cc1ccc2nc(-n3nc(C)c4c3-c3ccccc3C4=O)sc2c1 has an inhibition zone of 12 mm (Staphylococcus aureus; microbial growth, well diffusion; NCIM5021; 1000 µg/mL).
O=C1NC(=S)N/C1=C\c1ccc(-c2ccc(N(c3ccccc3)c3ccccc3)cc2)c2ccccc12 gave an MBC of over 1000 µg/mL (Micrococcus luteus; microbial killing, broth dilution; ATCC10240).
With Cc1ccc(Nc2nccc(N(C)c3ccc4c(C)n(C)nc4c3)n2)cc1S(N)(=O)=O the MIC was over 30 µM (Staphylococcus aureus; microbial growth; NCTC8325).
The MBC of O=C(O)CN1C(=O)/C(=C/c2ccc(-c3ccc(N(c4ccccc4)c4ccccc4)cc3)cc2)SC1=S is reported as 31.3 µg/mL (≈ 59.9 µM) (Micrococcus luteus; microbial killing, broth dilution; ATCC10240).
Cc1ccc2nc(-n3nc(C(C)C)c4c3-c3ccccc3C4=O)sc2c1 gave an inhibition zone of 12 mm (Staphylococcus aureus; microbial growth, well diffusion; NCIM5021; 125 µg/mL).
For O=C1NC(=S)S/C1=C\c1ccc(-c2ccc(N(c3ccccc3)c3ccccc3)cc2)cc1, the MBC was 500 µg/mL (≈ 1080 µM) (Micrococcus luteus; microbial killing, broth dilution; ATCC10240).
N#Cc1c(O)c2c(-c3ccc(-c4ccccc4O)cc3)csc2[nH]c1=O has an MIC of over 30 µM (Staphylococcus aureus; microbial growth; NCTC8325).
